# Test results taken from PMC4680848 (Structure (London, England : 1993), 2015).
# “Also recorded” adds a separate entry of the source.
# T1: BiP SBD-L3,4′ (residues 418-636), the SBD part of SBD-L3,4′-Tev-NR (human, UniProt P11021 418-636, L3,4′ (TASDNQP→VGG))
# T1 sequence (looked up): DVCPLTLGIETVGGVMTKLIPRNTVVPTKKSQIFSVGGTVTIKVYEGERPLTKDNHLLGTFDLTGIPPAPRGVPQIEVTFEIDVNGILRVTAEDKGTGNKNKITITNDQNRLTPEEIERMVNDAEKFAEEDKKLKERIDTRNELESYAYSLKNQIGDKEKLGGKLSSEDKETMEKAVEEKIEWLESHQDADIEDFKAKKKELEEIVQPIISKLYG
# B1: ERdj3: an abundant class I Hsp40 in ER, proposed to be an Hsp40 for BiP (protein)
# chain: GRDFYKILGVPRSASIKDIKKAYRKLALQLHPDRNPDDPQAQEKFQDLGAAYEVLSDSEKRKQYDTYGEEGLKDGHQSSHGDIFSHFFGDFGFMFGGTPRQQDRNIPRGSDIIVDLEVTLEEVYAGNFVEVVRNKPVARQAPGKRKCNCRQEMRTTQLGPGRFQMTQEVVCDECPNVKLVNEERTLEVEIEPGVRDGMEYPFIGEGEPHVDGEPGDLRFRIKVVKHPIFERRGDDLYTNVTISLVESLVGFEMDITHLDGHKVHISRDKITRPGAKLWKKGEGLPNFDNNNIKGSLIITFDVDFPKEQLTEEAREGIKQLLKQGSVQKVYNGLQGY
# B2: DnaJ: an Hsp40 co-chaperone for DnaK and founding representative of the class I Hsp40s (protein)
# chain: MAKQDYYEILGVSKTAEEREIRKAYKRLAMKYHPDRNQGDKEAEAKFKEIKEAYEVLTDSQKRAAYDQYGHAAFEQGGMGGGGFGGGADFSDIFGDVFGDIFGGGRGRQRAARGADLRYNMELTLEEAVRGVTKEIRIPTLEECDVCHGSGAKPGTQPQTCPTCHGSGQVQMRQGFFAVQQTCPHCQGRGTLIKDPCNKCHGHGRVERSKTLSVKIPAGVDTGDRIRLAGEGEAGEHGAPAGDLYVQVQVKQHPIFEREGNNLYCEVPINFAMAALGGEIEVPTLDGRVKLKVPGETQTGKLFRMRGKGVKSVRGGAQGDLLCRVVVETPVGLNERQKQLLQELQESFGGPTGEHNSPRSKSFFDGVKKFFDDLTR
# Experiments:
# [1] = target: T2, BiP-PP (G486P/G493P) (Homo sapiens, UniProt P11021, G486P/G493P); assay: Fluorescence anisotropy peptide substrate binding kinetics; conditions: F-NR peptide
# T2 sequence (P11021 25-654 G486P/G493P limits assumed): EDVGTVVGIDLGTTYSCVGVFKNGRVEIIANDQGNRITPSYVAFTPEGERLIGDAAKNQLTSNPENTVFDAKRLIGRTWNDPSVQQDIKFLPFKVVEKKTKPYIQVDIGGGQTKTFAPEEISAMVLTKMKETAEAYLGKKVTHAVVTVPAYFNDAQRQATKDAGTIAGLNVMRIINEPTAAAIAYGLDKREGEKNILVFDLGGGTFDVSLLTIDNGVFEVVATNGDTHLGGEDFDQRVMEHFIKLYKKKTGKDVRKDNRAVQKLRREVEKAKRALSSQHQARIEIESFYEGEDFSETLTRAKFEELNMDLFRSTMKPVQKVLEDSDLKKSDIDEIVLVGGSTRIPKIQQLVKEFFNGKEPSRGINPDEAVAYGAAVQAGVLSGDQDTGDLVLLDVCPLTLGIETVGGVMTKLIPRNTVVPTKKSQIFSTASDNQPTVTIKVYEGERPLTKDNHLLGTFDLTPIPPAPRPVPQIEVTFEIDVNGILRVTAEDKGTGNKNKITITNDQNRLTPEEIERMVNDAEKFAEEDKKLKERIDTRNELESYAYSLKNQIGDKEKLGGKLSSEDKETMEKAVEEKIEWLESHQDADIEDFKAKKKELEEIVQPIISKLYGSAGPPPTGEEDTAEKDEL
# [2] = test system: BiP SBD-Tev-NR; assay: Fluorescence polarization NR peptide binding; set-up: species or system human; conditions: SBD with covalently linked NR peptide; WT BiP SBD as positive control
# Summary of the method: (§1)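 Human BiP proteins (wild type or variant) were made as Smt3 fusions in E. coli BL21(DE3)Gold. They were purified on HisTrap, cut with Ulp1, run over a second HisTrap, then HiTrap Q and Superdex 200, and stored in 5 mM Hepes-KOH pH7.5, 10 mM KCl. Binding of NR peptide (NRLLLTG) was read by fluorescence polarization across serial protein dilutions. Kd was fitted from binding curves; standard errors come from at least 6 assays on more than two protein purifications.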
# [3] = test system: BiP-L3,4′; assay: Fluorescence polarization NR peptide binding; set-up: species or system human; conditions: L3,4′ modification (TASDNQP→VGG); WT BiP as positive control
# Summary of the method: as §1
# [4] = target: T3, human BiP (Homo sapiens, UniProt P11021); assay: Fluorescence polarization NR peptide binding affinity; conditions: WT BiP
# T3 sequence (P11021 19-654): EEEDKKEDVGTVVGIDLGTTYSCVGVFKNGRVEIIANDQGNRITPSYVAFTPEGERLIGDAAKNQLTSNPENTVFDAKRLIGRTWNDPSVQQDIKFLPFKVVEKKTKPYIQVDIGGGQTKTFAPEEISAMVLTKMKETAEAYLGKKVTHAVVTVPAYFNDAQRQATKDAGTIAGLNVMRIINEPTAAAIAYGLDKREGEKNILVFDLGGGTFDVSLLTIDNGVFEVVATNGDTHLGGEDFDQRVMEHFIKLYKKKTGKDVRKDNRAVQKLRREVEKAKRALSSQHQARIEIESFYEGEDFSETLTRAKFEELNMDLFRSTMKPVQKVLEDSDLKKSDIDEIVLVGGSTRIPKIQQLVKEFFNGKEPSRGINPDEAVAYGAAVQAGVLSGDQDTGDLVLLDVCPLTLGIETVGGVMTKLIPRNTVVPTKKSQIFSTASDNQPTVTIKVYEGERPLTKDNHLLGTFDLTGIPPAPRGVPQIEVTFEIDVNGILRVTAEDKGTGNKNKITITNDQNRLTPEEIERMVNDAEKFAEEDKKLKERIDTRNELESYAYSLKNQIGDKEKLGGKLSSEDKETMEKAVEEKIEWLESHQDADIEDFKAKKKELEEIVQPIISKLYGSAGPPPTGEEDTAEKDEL
# Summary of the method: as §1
# [5] = test system: BiP-PP; assay: Single-turnover ATPase assay; assay type: biochemical, human; conditions: single turn-over
# [6] = target: T2, BiP-PP (G486P/G493P); assay: Fluorescence polarization peptide binding affinity
# [7] = test system: BiP-T229A; assay: Fluorescence polarization NR peptide binding; set-up: species or system human; conditions: effect of ATP, WT BiP as positive control
# Summary of the method: as §1
# [8] = target: BiP R532E (Homo sapiens, UniProt P11021, R532E); assay: Fluorescence anisotropy NR peptide binding affinity; conditions: WT BiP as control
# BiP R532E, sequence (P11021 19-654 R532E): as the sequence (P11021 19-654) above, with R514E counted along it
# Summary of the method: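 BiP wild type and mutants were expressed in E. coli BL21(DE3)Gold as Smt3 fusions. Purification was by HisTrap, Ulp1 tag removal, a second HisTrap, HiTrap Q and Superdex 200. Fluorescence polarization/anisotropy binding of NR peptide (NRLLLTG) was measured with serial dilutions of protein, in the presence of ADP or ATP. Kd was calculated from the binding data.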
# [9] = test system: isolated SBD of BiP; assay: Fluorescence polarization NR peptide binding affinity; set-up: species or system human; conditions: isolated SBD vs full-length BiP
# Summary of the method: as §1
# [10] = target: T3, human BiP; assay: Fluorescence anisotropy peptide substrate binding kinetics
# [11] = target: F-NR peptide (labelled NR peptide, sequence NRLLLTG); assay: fluorescence polarisation
# [12] = test system: BiP; conditions: ref Marcinowski et al., 2011; cited from earlier work
# [13] = test system: BiP; assay: Single-turnover ATPase assay; assay type: biochemical, human
# [14] = test system: DnaK-PP (DnaK-G461P/G468P); assay: Single-turnover ATPase assay; assay type: biochemical, E. coli
# [15] = test system: DnaK
# [16] = target: T1, BiP SBD-L3,4′ (residues 418-636), the …; assay: crystal structure
molecule,measurement,setting,value
NRLLLTG [NR peptide],binding kinetics in the presence of ADP,[1],fast binding kinetics
same,binding of free NR peptide,[2],"Neither BiP SBD-Tev–NR nor SBD-L3,4′-Tev-NR showed appreciable binding; also recorded: completely blocks the binding of free NR peptide"
same,affinity for NR peptide / NR peptide binding,[3],drastically compromised the NR peptide binding; also recorded: drastically reduced affinity
same,binding affinity in the presence of ADP,[4]; +ADP,binding affinity is high
same,affinity for NR peptide in the presence of ATP,[4]; +ATP,drastically reduced the affinity
same,NR peptide binding,"[4]; fluorescence polarization, serial dilutions of BiP",binds NR peptide through its SBD and in an ATP-sensitive manner; also recorded: good affinity
same,stimulation of ATPase activity by NR peptide,[5],failed to stimulate the ATPase activity; also recorded: little appreciable stimulation
same,affinity for NR peptide in the presence of ADP,[6],reduced affinity
same,"NR peptide binding / affinity, ATP sensitivity",[7],binds NR peptide in an ATP-sensitive manner like that of WT BiP; also recorded: significantly reduced affinity for NR peptide in the presence of ATP
same,affinity for NR peptide in the presence of ADP,[8]; +ADP,normal affinity
same,affinity for NR peptide in the presence of ATP,[8]; +ATP,higher than that of WT BiP
same,affinity of isolated SBD for NR peptide,[9],affinity comparable to full-length BiP
same,"binding kinetics, both on and off rates, relative to DnaK","[10]; BiP vs DnaK, Fig. S1a,b",much slower than those of DnaK
same,binding kinetics in the presence of ADP,"[10]; WT BiP, +ADP, F-NR peptide",binding kinetics are slow
same,binding kinetics in the presence of ATP,"[10]; WT BiP, +ATP, F-NR peptide",fast binding kinetics
"human BiP (binding immunoglobulin protein), wild type (from UniProt P11021 19-654) (natural protein)",Kd relative to that of DnaK,[11],2 times lower
B1,interaction of ERdj3 with BiP in the presence of ADP,[12],significant interaction with BiP in the presence of ADP
same,stimulation of ATPase activity by ERdj3,[5],Neither ERdj3 (d) nor DnaJ (f) showed appreciable stimulation; also recorded: failed to show any appreciable stimulation
same,fold of stimulation of ATPase activity by ERdj3,"[13]; ERdj3 at 4 μM, intrinsic ATPase activity set as 1",more than 20 fold
same,stimulation of ATPase activity by ERdj3,"[14]; DnaK-PP, single turn-over",significant stimulation; also recorded: significant stimulation on DnaK-PP although to less extend than that of DnaJ; also recorded: stimulated DnaK-PP significantly
same,stimulation of ATPase activity by ERdj3,[15]; single turn-over,stimulated DnaK’s ATPase activity robustly
"NRLLLTG [NR peptide (sequence NRLLLTG), unlabelled]",binding result,[16],binds
B2,stimulation of ATPase activity by DnaJ,[5],Neither ERdj3 (d) nor DnaJ (f) showed appreciable stimulation; also recorded: failed to stimulate BiP-PP appreciably
same,stimulation of ATPase activity by DnaJ,[13]; compared with ERdj3,stimulated BiP although to less extend as ERdj3
same,stimulation of ATPase rate by DnaJ relative to WT DnaK,[14]; DnaK-PP vs WT DnaK,about two thirds of that of WT
same,stimulation of ATPase activity by DnaJ,"[14]; DnaK-PP, single turn-over",significant stimulation; also recorded: stimulates the ATPase rate of DnaK-PP drastically; also recorded: stimulated DnaK-PP significantly
same,fold of stimulation of ATPase rate by DnaJ,"[15]; DnaJ at 0.4 μM, intrinsic ATPase activity set as 1",~60 fold
